Values after ≈ are worked out from the molar mass of the structure shown.
Experiments:
[1] = tested on: tested Gram-positive strains (S. aureus incl. MRSA, S. epidermidis, B. subtilis); test: MIC summarised in the text over the tested Gram-positive strains; assay type: cell-based
[2] = tested on: S. aureus BAA-2312 (Sa12); test: MIC, broth microdilution with resazurin; assay type: cell-based, Staphylococcus aureus; settings: Staphylococcus aureus, BAA2312, read-out: MIC Values Sa12
In short: (§1)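 CLSI broth microdilution. Strains were grown overnight at 35 °C on TSA or TSA with 5% sheep blood. Colonies were suspended in 0.9% saline to 0.5 McFarland, then diluted 1:100 in Mueller Hinton broth (about 1 × 10^6 CFU/mL). Test compound (2 mg/mL DMSO stock) was serially diluted 1:2 from 50 µg/mL final. Resazurin was added at 8 µg/mL final, and plates were incubated 35 °C for 20–24 h and read visually. MIC is the lowest concentration without the resazurin colour change. Each plate carried untreated, DMSO and antibiotic controls.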

[3] = tested on: S. aureus ATCC 33591 (Sa91); test: MIC, broth microdilution with resazurin; assay type: cell-based, Staphylococcus aureus; settings: Staphylococcus aureus, ATCC33591, read-out: MIC Values Sa91
In short: as §1

[4] = tested on: S. aureus ATCC 700699 (Sa99); test: MIC, broth microdilution with resazurin; assay type: cell-based, Staphylococcus aureus; settings: for MIC: Staphylococcus aureus, ATCC700699, read-out: MIC Values Sa99
In short: as §1

[5] = tested on: S. epidermidis 700296 (Se); test: MIC, broth microdilution with resazurin; assay type: cell-based; settings: Staphylococcus epidermidis, read-out: MIC Values Se
[6] = tested on: S. aureus ATCC 25923 (Sa); test: MIC, broth microdilution with resazurin; assay type: cell-based, Staphylococcus aureus; settings: Staphylococcus aureus, ATCC25923, read-out: MIC Values Sa
In short: as §1

[7] = tested on: S. aureus ATCC 33592 (Sa92); test: MIC, broth microdilution with resazurin; assay type: cell-based, Staphylococcus aureus; settings: Staphylococcus aureus, ATCC33592, read-out: MIC Values Sa92
In short: as §1

[8] = tested on: A. baumannii ATCC 747 (Ab47); test: MIC, broth microdilution with resazurin; assay type: cell-based, Acinetobacter baumannii; settings: Acinetobacter baumannii, ATCC747, read-out: MIC Ab47
In short: as §1

[9] = tested on: A. baumannii ATCC 19606 (Type Strain, AB06); test: MIC, broth microdilution with resazurin; assay type: cell-based, Acinetobacter baumannii; settings: Acinetobacter baumannii, ATCC19606, read-out: MIC Ab06
In short: as §1

[10] = tested on: three strains of A. baumannii; test: MIC summarised in the text over the three A. baumannii strains; assay type: cell-based, Acinetobacter baumannii
In short: as §1

Compound | MIC value as low as ([1]; lowest MIC over the tested Gram-positive / MRSA strains) | MIC [2] | MIC [3] | MIC [4] | MIC [5] | MIC [6] | MIC [7] | activity against the tested strains (in words) [1] | MIC [8] | MIC [9] | activity against A. baumannii strains (in words) [10] | MIC Values Sa99 ([4]; antibiotic-resistant strain, NA = No Activity)
O=C(O)c1ccc(-n2cc(/C=N/Nc3cccc(Cl)c3F)c(-c3cccc(F)c3)n2)cc1 [Compound 13, 4-[4-[(E)-[(3-Chloro-2-fluorophenyl)hydrazono]methyl]-3-(3-fluorophenyl)pyrazol-1-yl]benzoic Acid] | 0.78 µg/mL (≈ 1.72 µM) | 12.5 µg/mL (≈ 27.6 µM) | 6.25 µg/mL (≈ 13.8 µM) | 3.12 µg/mL (≈ 6.9 µM) | 6.25 µg/mL (≈ 13.8 µM) | 3.12 µg/mL (≈ 6.9 µM) | 0.78 µg/mL (≈ 1.72 µM) | – | – | – | – | –
4-[4-[(2-Benzyl-2-phenyl-hydrazino)methyl]-3-(4-fluorophenyl)pyrazol-1-yl]benzoic Acid [Compound 24] | – | – | – | – | – | – | – | failed to show any significant activity | – | – | – | –
O=C(O)c1ccc(-n2cc(/C=N/Nc3cc(F)ccc3F)c(-c3cccc(F)c3)n2)cc1 [Compound 11, 4-[4-[(E)-[(2,5-Difluorophenyl)hydrazono]methyl]-3-(3-fluorophenyl)pyrazol-1-yl]benzoic Acid] | – | 12.5 µg/mL (≈ 28.6 µM) | 12.5 µg/mL (≈ 28.6 µM) | 6.25 µg/mL (≈ 14.3 µM) | 12.5 µg/mL (≈ 28.6 µM) | 12.5 µg/mL (≈ 28.6 µM) | 3.12 µg/mL (≈ 7.16 µM) | – | – | – | – | –
O=C(O)c1ccc(-n2cc(/C=N/Nc3ccc(F)cc3)c(-c3ccc(F)cc3)n2)cc1 [Compound 26, 4-[3-(4-Fluorophenyl)-4-[(E)-[(4-fluorophenyl)hydrazono]methyl]pyrazol-1-yl]benzoic Acid] | – | 25 µg/mL (≈ 59.8 µM) | 25 µg/mL (≈ 59.8 µM) | 12.5 µg/mL (≈ 29.9 µM) | 25 µg/mL (≈ 59.8 µM) | 12.5 µg/mL (≈ 29.9 µM) | 12.5 µg/mL (≈ 29.9 µM) | moderate activity | > 25 µg/mL | 12.5 µg/mL (≈ 29.9 µM) | – | –
O=C(O)c1ccc(-n2cc(/C=N/N(Cc3ccccc3)c3ccccc3)c(-c3cccc(F)c3)n2)cc1 [Compound 6, 4-[4-[(E)-[Benzyl(phenyl)hydrazono]methyl]-3-(3-fluorophenyl)pyrazol-1-yl]benzoic Acid] | – | 1.56 µg/mL (≈ 3.18 µM) | 1.56 µg/mL (≈ 3.18 µM) | 1.56 µg/mL (≈ 3.18 µM) | 1.56 µg/mL (≈ 3.18 µM) | 1.56 µg/mL (≈ 3.18 µM) | 1.56 µg/mL (≈ 3.18 µM) | – | – | – | – | –
CN(/N=C/c1cn(-c2ccc(C(=O)O)cc2)nc1-c1cccc(F)c1)c1ccccc1 [Compound 4, 4-{3-(3-Fluorophenyl)-4-[(E)-(2-methyl-2-phenylhydrazinylidene)methyl]-1H-pyrazol-1-yl}benzoic Acid] | – | 25 µg/mL (≈ 60.3 µM) | 25 µg/mL (≈ 60.3 µM) | 25 µg/mL (≈ 60.3 µM) | 12.5 µg/mL (≈ 30.2 µM) | 12.5 µg/mL (≈ 30.2 µM) | 12.5 µg/mL (≈ 30.2 µM) | moderate growth inhibition | – | – | – | –
O=C(O)c1ccc(-n2cc(/C=N/Nc3cccc(Br)c3)c(-c3ccc(F)cc3)n2)cc1 [Compound 27, 4-[4-[(E)-[(3-Bromophenyl)hydrazono]methyl]-3-(4-fluorophenyl)pyrazol-1-yl]benzoic Acid] | – | 12.5 µg/mL (≈ 26.1 µM) | 12.5 µg/mL (≈ 26.1 µM) | 6.25 µg/mL (≈ 13 µM) | 25 µg/mL (≈ 52.2 µM) | 12.5 µg/mL (≈ 26.1 µM) | 3.12 µg/mL (≈ 6.52 µM) | moderate activity | 25 µg/mL (≈ 52.2 µM) | 6.25 µg/mL (≈ 13 µM) | – | –
O=C(O)c1ccc(-n2cc(/C=N/Nc3ccc(C(F)(F)F)cc3)c(-c3cccc(F)c3)n2)cc1 [Compound 16, 4-[3-(3-Fluorophenyl)-4-[(E)-[[4-(trifluoromethyl)phenyl]hydrazono]methyl]pyrazol-1-yl]benzoic Acid] | – | 12.5 µg/mL (≈ 26.7 µM) | 6.25 µg/mL (≈ 13.3 µM) | 6.25 µg/mL (≈ 13.3 µM) | 12.5 µg/mL (≈ 26.7 µM) | 12.5 µg/mL (≈ 26.7 µM) | 6.25 µg/mL (≈ 13.3 µM) | moderate activity | – | – | – | –
O=C(O)c1ccc(-n2cc(/C=N/Nc3c(F)c(F)cc(F)c3F)c(-c3cccc(F)c3)n2)cc1 [Compound 14, 4-[3-(3-Fluorophenyl)-4-[(E)-[(2,3,5,6-tetrafluorophenyl)hydrazono]methyl]pyrazol-1-yl]benzoic Acid] | – | 12.5 µg/mL (≈ 26.5 µM) | 12.5 µg/mL (≈ 26.5 µM) | 6.25 µg/mL (≈ 13.2 µM) | 25 µg/mL (≈ 52.9 µM) | 12.5 µg/mL (≈ 26.5 µM) | 6.25 µg/mL (≈ 13.2 µM) | moderate activity | – | – | – | –
O=C(O)c1ccc(-n2cc(/C=N/Nc3cccc(Cl)c3)c(-c3cccc(F)c3)n2)cc1 [Compound 8, 4-[4-[(E)-[(3-Chlorophenyl)hydrazono]methyl]-3-(3-fluorophenyl)pyrazol-1-yl]benzoic Acid] | – | 12.5 µg/mL (≈ 28.7 µM) | 12.5 µg/mL (≈ 28.7 µM) | 3.12 µg/mL (≈ 7.19 µM) | 12.5 µg/mL (≈ 28.7 µM) | 6.25 µg/mL (≈ 14.4 µM) | 6.25 µg/mL (≈ 14.4 µM) | – | 12.5 µg/mL (≈ 28.7 µM) | 6.25 µg/mL (≈ 14.4 µM) | moderate activity | –
O=C(O)c1ccc(-n2cc(/C=N/N(Cc3ccccc3)Cc3ccccc3)c(-c3ccc(F)cc3)n2)cc1 [Compound 25, 4-[4-[(E)-(Dibenzylhydrazono)methyl]-3-(4-fluorophenyl)pyrazol-1-yl]benzoic Acid] | – | – | – | 6.25 µg/mL (≈ 12.4 µM) | – | – | 3.12 µg/mL (≈ 6.19 µM) | – | – | – | – | –
O=C(O)c1ccc(-n2cc(/C=N/Nc3cc(F)ccc3F)c(-c3ccc(F)cc3)n2)cc1 [Compound 28, 4-[4-[(E)-[(2,5-Difluorophenyl)hydrazono]methyl]-3-(4-fluorophenyl)pyrazol-1-yl]benzoic Acid] | – | 12.5 µg/mL (≈ 28.6 µM) | 25 µg/mL (≈ 57.3 µM) | 6.25 µg/mL (≈ 14.3 µM) | 12.5 µg/mL (≈ 28.6 µM) | 12.5 µg/mL (≈ 28.6 µM) | 6.25 µg/mL (≈ 14.3 µM) | moderate activity | – | – | – | –
O=C(O)c1ccc(-n2cc(/C=N/Nc3ccccn3)c(-c3cccc(F)c3)n2)cc1 [Compound 20, 4-[3-(3-Fluorophenyl)-4-{(E)-[2-(pyridin-2-yl)hydrazinylidene]methyl}-1H-pyrazol-1-yl]benzoic Acid] | – | – | – | – | – | – | – | completely ceased the activity | – | – | – | –
N#Cc1ccc(N/N=C/c2cn(-c3ccc(C(=O)O)cc3)nc2-c2ccc(F)cc2)cc1 [Compound 30, 4-[4-[(E)-[(4-Cyanophenyl)hydrazono]methyl]-3-(4-fluorophenyl)pyrazol-1-yl]benzoic Acid] | – | – | – | 6.25 µg/mL (≈ 14.7 µM) | – | 12.5 µg/mL (≈ 29.4 µM) | 12.5 µg/mL (≈ 29.4 µM) | moderate activity | 12.5 µg/mL (≈ 29.4 µM) | 12.5 µg/mL (≈ 29.4 µM) | – | –
O=C(O)c1ccc(-n2cc(/C=N/n3cnnc3)c(-c3cccc(F)c3)n2)cc1 [Compound 19, 4-[3-(3-Fluorophenyl)-4-[(E)-1,2,4-triazol-4-yliminomethyl]pyrazol-1-yl]benzoic Acid] | – | – | – | – | – | – | – | completely ceased the activity | – | – | – | –
O=Cc1cn(-c2ccc(C(=O)O)cc2)nc1-c1cccc(F)c1 [3a, 4-[3-(3-Fluorophenyl)-4-formyl-pyrazol-1-yl]benzoic Acid] | – | – | – | – | – | – | – | – | – | – | – | did not show any activity
O=C(O)c1ccc(-n2cc(/C=N/Nc3cccc(Br)c3)c(-c3cccc(F)c3)n2)cc1 [Compound 9, 4-[4-[(E)-[(3-Bromophenyl)hydrazono]methyl]-3-(3-fluorophenyl)pyrazol-1-yl]benzoic Acid] | – | 12.5 µg/mL (≈ 26.1 µM) | 12.5 µg/mL (≈ 26.1 µM) | 3.12 µg/mL (≈ 6.52 µM) | 12.5 µg/mL (≈ 26.1 µM) | 12.5 µg/mL (≈ 26.1 µM) | 6.25 µg/mL (≈ 13 µM) | – | 12.5 µg/mL (≈ 26.1 µM) | 6.25 µg/mL (≈ 13 µM) | moderate activity | –
O=C(O)c1ccc(-n2cc(/C=N/Nc3ccc([N+](=O)[O-])cc3)c(-c3ccc(F)cc3)n2)cc1 [Compound 31, 4-[3-(4-Fluorophenyl)-4-{(E)-[2-(4-nitrophenyl)hydrazinylidene]methyl}-1H-pyrazol-1-yl]benzoic Acid] | – | – | – | – | – | – | – | no activity | – | – | – | –
O=C(O)c1ccc(-n2cc(/C=N/Nc3cccc(Cl)c3F)c(-c3ccc(F)cc3)n2)cc1 [Compound 29, 4-[4-[(E)-[(3-Chloro-2-fluorophenyl)hydrazono]methyl]-3-(4-fluorophenyl)pyrazol-1-yl]benzoic Acid] | – | 3.12 µg/mL (≈ 6.9 µM) | 12.5 µg/mL (≈ 27.6 µM) | 1.56 µg/mL (≈ 3.44 µM) | 12.5 µg/mL (≈ 27.6 µM) | 6.25 µg/mL (≈ 13.8 µM) | 1.56 µg/mL (≈ 3.44 µM) | – | – | – | – | –
O=C(O)c1ccc(N/N=C/c2cn(-c3ccc(C(=O)O)cc3)nc2-c2cccc(F)c2)cc1 [Compound 18, 4-[(2E)-2-[[1-(4-Carboxyphenyl)-3-(3-fluorophenyl)pyrazol-4-yl]methylene]hydrazino]benzoic Acid] | – | – | – | – | – | – | – | completely ceased the activity | – | – | – | –
O=C(O)c1ccc(-n2cc(/C=N/Nc3c(F)c(F)c(F)c(F)c3F)c(-c3cccc(F)c3)n2)cc1 [Compound 15, 4-[3-(3-Fluorophenyl)-4-[(E)-[(2,3,4,5,6-pentafluorophenyl)hydrazono]methyl]pyrazol-1-yl]benzoic Acid] | – | 12.5 µg/mL (≈ 25.5 µM) | 12.5 µg/mL (≈ 25.5 µM) | 6.25 µg/mL (≈ 12.7 µM) | 25 µg/mL (≈ 51 µM) | 12.5 µg/mL (≈ 25.5 µM) | 3.12 µg/mL (≈ 6.37 µM) | moderate activity | – | – | – | –

— paper PMC6733178 (ACS Omega, 2019)
